Measured values: ChEMBL document CHEMBL1125654, “New inhibitors of human renin that contain novel replacements at the P2 site” (J Med Chem, 1991)
pIC50: −log10 of the molar value.

Legend:
[1] = target: T1, Renin (Homo sapiens, UniProt P00797); test: Inhibitory activity against monkey plasma renin.; type: cell-free, Cercopithecidae; details: target entry is the homologue from another species
T1 sequence (P00797 whole entry): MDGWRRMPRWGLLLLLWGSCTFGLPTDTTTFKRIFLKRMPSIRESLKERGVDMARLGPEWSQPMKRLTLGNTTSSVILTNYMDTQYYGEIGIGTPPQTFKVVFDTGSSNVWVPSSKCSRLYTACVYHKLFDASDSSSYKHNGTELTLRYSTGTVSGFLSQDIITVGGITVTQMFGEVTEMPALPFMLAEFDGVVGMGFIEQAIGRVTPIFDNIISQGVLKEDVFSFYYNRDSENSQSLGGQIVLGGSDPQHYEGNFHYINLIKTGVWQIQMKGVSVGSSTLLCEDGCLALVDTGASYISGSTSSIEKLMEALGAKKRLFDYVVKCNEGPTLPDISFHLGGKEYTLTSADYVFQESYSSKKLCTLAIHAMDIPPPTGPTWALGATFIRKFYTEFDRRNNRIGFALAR
How it was run: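 Plasma from salt-depleted, furosemide-treated monkeys (native renin and angiotensinogen) incubated with maleate buffer (pH 6.0), PMSF and inhibitor in DMSO for 60 min at 37 °C. Plasma renin activity was 3–8 ng AI/mL per h. Percent inhibition was taken vs DMSO vehicle tubes, and IC50 from six concentrations by nonlinear regression.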

[2] = target: T1, Renin; test: Inhibitory activity against human plasma renin; type: cell-free
[3] = Partition coefficient (logD7.4); details: octanol/water
[4] = target: T2, Cathepsin D (Bos taurus, UniProt P80209); test: (§1) Inhibitory activity against bovine cathepsin D was determined
T2 sequence (P80209 whole entry): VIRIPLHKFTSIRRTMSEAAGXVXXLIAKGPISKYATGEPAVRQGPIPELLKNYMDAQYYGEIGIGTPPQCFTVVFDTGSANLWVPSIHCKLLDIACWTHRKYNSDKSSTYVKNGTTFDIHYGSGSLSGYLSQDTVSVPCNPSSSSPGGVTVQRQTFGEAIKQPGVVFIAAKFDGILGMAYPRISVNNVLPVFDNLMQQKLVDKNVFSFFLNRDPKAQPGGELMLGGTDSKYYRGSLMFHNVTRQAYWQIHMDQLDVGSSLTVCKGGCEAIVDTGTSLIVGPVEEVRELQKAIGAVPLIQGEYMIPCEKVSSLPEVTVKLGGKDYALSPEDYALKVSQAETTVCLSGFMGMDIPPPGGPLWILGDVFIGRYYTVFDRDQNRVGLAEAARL
How it was run: (§2)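 Bovine cathepsin D activity assayed in duplicate as hydrolysis of bovine hemoglobin (2× crystallized) at pH 3.2, 37 °C. Net absorbance at 280 nm read in acid-precipitated supernatants of inhibited vs uninhibited controls. IC50 from six inhibitor concentrations by nonlinear regression.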

[5] = target: T3, Renin (Homo sapiens) (UniProt P00797); test: Inhibitory activity against monkey plasma renin was determined at 10e-5 M concentration; type: cell-free; details: Cercopithecidae, target entry is the homologue from another species
T3 sequence (whole entry): T1 sequence (P00797 whole entry)
How it was run: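 Angiotensin I generated from monkey plasma (native renin and angiotensinogen) with maleate buffer pH 6.0, PMSF and inhibitor in DMSO, 60 min at 37 °C. Percent inhibition estimated against DMSO vehicle control tubes. Plasma renin activity 3–8 ng AI/mL per h.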

[6] = target: T1, Renin; test: Inhibitory activity against human plasma renin; G means not measured; type: cell-free
[7] = target: T2, Cathepsin D; test: Inhibitory activity against bovine Cathepsin D was determined; how it was run: as §2
[8] = solubility in phosphate buffer at pH 7.4; type: physicochemical
[9] = target: T4, Cathepsin D (Bos taurus) (UniProt P80209); test: as §1; details: concentration not given here; how it was run: as §2
T4 sequence (whole entry): T2 sequence (P80209 whole entry)

CCC(C)CNC(=O)C[C@H](O)C(CC(C)C)NC(=O)C(CCCCNC(=S)Nc1ccccc1)NC(=O)C(Cc1cccc2ccccc12)Cc1cccc2ccccc12 (stereo partly drawn) showed a pIC50 [1] of 6.86, a pIC50 [2] of 7.24 and a logD ([3]; pH 7.4, logD) of 6.6.
With CCC(C)CNC(=O)C[C@H](O)C(CC(C)C)NC(=O)C(CC#CCNC(C)=O)NC(=O)C(Cc1cccc2ccccc12)Cc1cccc2ccccc12 (stereo in doubt; 55b) the pIC50 [1] was 7.39, the pIC50 [2] was 7.54 and the logD ([3]; pH 7.4) was 5.06.
CC(C)CC(NC(=O)C[C@H](O)C(CC(C)C)NC(=O)C(CCCCNC(=O)OCc1ccccc1)NC(=O)C(Cc1cccc2ccccc12)Cc1cccc2ccccc12)C(=O)NCc1ccccc1 (stereo partly drawn) showed a pIC50 [1] of 5.10, a pIC50 [2] of 5.54 and a logD ([3]; pH 7.4, logD) of 7.69.
With NCCC1CN(C(=O)C[C@H](O)C(CC2CCCCC2)NC(=O)C(Cc2c[nH]cn2)NC(=O)C(Cc2ccccc2)NS(=O)(=O)N2CCOCC2)CCO1 (stereo partly drawn) the pIC50 [1] was 8.30, the pIC50 [2] was 8.27 and the logD ([3]; pH 7.4, logD) was 2.25.
For CCC(C)CNC(=O)C[C@H](O)C(CC(C)C)NC(=O)C(CCCCNC(C)=O)NC(=O)C(Cc1cccc2ccccc12)Cc1cccc2ccccc12 (stereo partly drawn), the pIC50 [1] was 7.44, the pIC50 [2] was 8.21 and the logD ([3]; pH 7.4, logD) was 4.38.
For CCC(C)CNC(=O)C[C@H](O)C(CC1CCCCC1)NC(=O)C(CCCC/N=C(/S)NC)NC(=O)C(Cc1cccc2ccccc12)Cc1cccc2ccccc12 (stereo partly drawn), the pIC50 [4] was 5.49, the pIC50 [1] was 7.33 and the logD ([3]; pH 7.4, logD) was 6.63.
In the case of CCC(C)CNC(=O)C[C@H](O)C(CC(C)C)NC(=O)C(CCCCNS(=O)(=O)c1ccc(C)cc1)NC(=O)C(Cc1cccc2ccccc12)Cc1cccc2ccccc12 (stereo partly drawn), the inhibition [5] was 48%, the pIC50 [2] was 5.52 and the logD ([3]; pH 7.4, logD) was 6.7.
Compound CCC(C)CNC(=O)C[C@H](O)C(CC(C)C)NC(=O)C(CCNC(=S)NC)NC(=O)C(Cc1cccc2ccccc12)Cc1cccc2ccccc12 (stereo partly drawn) has a pIC50 [1] of 5.60, a pIC50 [2] of 5.03 and a logD ([3]; pH 7.4, logD) of 5.7.
For CCC(C)CNC(=O)C[C@H](O)C(CC(C)C)NC(=O)C(CCCCn1cccc1)NC(=O)C(Cc1cccc2ccccc12)Cc1cccc2ccccc12 (stereo partly drawn), the pIC50 [1] was 6.84, the pIC50 [2] was 7.06 and the logD ([3]; pH 7.4, logD) was 7.21.
Compound CCC(C)CNC(=O)C[C@H](O)C(CC(C)C)NC(=O)C(CC#CCNC(C)=O)NC(=O)C(Cc1cccc2ccccc12)Cc1cccc2ccccc12 (stereo in doubt; 55a) has a pIC50 [6] of 8.70, a pIC50 [4] of 7.11 and a pIC50 [1] of 8.34. The logD ([3]; pH 7.4, logD) was 5.32.
For CCC(C)CNC(=O)C[C@H](O)C(CC(C)C)NC(=O)C(CCCCCNC(=S)NC)NC(=O)C(Cc1cccc2ccccc12)Cc1cccc2ccccc12 (stereo partly drawn), the pIC50 [1] was 7.41, the pIC50 [2] was 7.40 and the logD ([3]; pH 7.4, logD) was 5.41.
CCC(C)CNC(=O)C[C@H](O)C(CC(C)C)NC(=O)C(CCCCCCN=C(S)NC)NC(=O)C(Cc1cccc2ccccc12)Cc1cccc2ccccc12 (stereo partly drawn) showed a pIC50 [1] of 7.36, a pIC50 [2] of 7.32 and a logD ([3]; pH 7.4, logD) of 5.64.
CCC(C)CNC(=O)C[C@H](O)C(CC(C)C)NC(=O)C(CCCCNC(=O)NC)NC(=O)C(Cc1cccc2ccccc12)Cc1cccc2ccccc12 (stereo partly drawn) showed a pIC50 [1] of 7.36, a pIC50 [2] of 7.54 and a logD ([3]; pH 7.4, logD) of 5.63.
For CC(C)CC(NC(=O)C[C@H](O)C(CC(C)C)NC(=O)C(CCCCNC(=N)N[N+](=O)[O-])NC(=O)C(Cc1cccc2ccccc12)Cc1cccc2ccccc12)C(=O)NCc1ccccc1 (stereo partly drawn), the pIC50 [1] was 7.31, the pIC50 [2] was 7.82 and the logD ([3]; pH 7.4) was 5.51.
In the case of CCC(C)CNC(=O)C[C@H](O)C(CC(C)C)NC(=O)C(CCCCN)NC(=O)C(Cc1cccc2ccccc12)Cc1cccc2ccccc12 (stereo partly drawn), the pIC50 [1] was 5.46, the pIC50 [2] was 5.59 and the logD ([3]; pH 7.4, logD) was 5.25.
Compound CCC(C)CNC(=O)C[C@H](O)C(CC(C)C)NC(=O)C(CCCCNC(=NC#N)SC)NC(=O)C(Cc1cccc2ccccc12)Cc1cccc2ccccc12 (stereo partly drawn) has a pIC50 [1] of 7.39, a pIC50 [2] of 7.72 and a logD ([3]; pH 7.4, logD) of 5.51.
In the case of CCC(C)CNC(=O)C[C@H](O)C(CC(C)C)NC(=O)C(CCCC/N=C(/S)NC)NC(=O)C(Cc1cccc2ccccc12)Cc1cccc2ccccc12 (stereo partly drawn), the pIC50 [1] was 7.64, the pIC50 [2] was 7.89 and the pIC50 [7] was 6.11. The solubility [8] was under 10 µg/mL and the logD ([3]; pH 7.4, logD) was 5.71.
In the case of C/N=C(\S)NCCCCC(NC(=O)C(CC(=O)N1CCOCC1)Cc1cccc2ccccc12)C(=O)NC(CC1CCCCC1)[C@@H](O)CC(=O)N1CCOC(CCN)C1 (stereo partly drawn), the pIC50 [1] was 7.44, the pIC50 [2] was 7.70 and the logD ([3]; pH 7.4, logD) was 1.68.
With CCC(C)CNC(=O)C[C@H](O)C(CC(C)C)NC(=O)C(CCCCNC(N)=O)NC(=O)C(Cc1cccc2ccccc12)Cc1cccc2ccccc12 (stereo partly drawn) the pIC50 [1] was 7.05, the pIC50 [2] was 7.30 and the logD ([3]; pH 7.4, logD) was 5.31.
With CC(=O)NCC#CCC(NC(=O)C(Cc1cccc2ccccc12)Cc1cccc2ccccc12)C(=O)NC(CC1CCCCC1)[C@@H](O)CC(=O)N1CCOC(CCN)C1 (stereo partly drawn) the pIC50 [1] was 8.05 and the inhibition [9] was 0.3%.
With C/N=C(\S)NCCCCC(NC(=O)C(Cc1cccc2ccccc12)Cc1cccc2ccccc12)C(=O)NC(CC(C)C)[C@@H](O)CC(=O)NC(CC(C)C)C(=O)NCc1ccccc1 (stereo partly drawn) the pIC50 [1] was 7.00, the pIC50 [2] was 7.22 and the solubility [8] was under 10 µg/mL. It also gave a logD ([3]; pH 7.4, logD) of 6.7.
With NCCC1CN(C(=O)C[C@H](O)C(CC2CCCCC2)NC(=O)C(CC#CC/N=C(/N)N[N+](=O)[O-])NC(=O)C(Cc2cccc3ccccc23)Cc2cccc3ccccc23)CCO1 (stereo partly drawn) the inhibition [9] was 0.7%.
For CCC(C)CNC(=O)C[C@H](O)C(CC(C)C)NC(=O)C(CCCCNP(=O)(Oc1ccccc1)Oc1ccccc1)NC(=O)C(Cc1cccc2ccccc12)Cc1cccc2ccccc12 (stereo partly drawn), the inhibition [5] was 48%, the pIC50 [2] was 6.13 and the logD ([3]; pH 7.4) was 7.88.
Work on CCC(C)CNC(=O)C[C@H](O)C(CC(C)C)NC(=O)C(CCCCC/N=C(\N)N[N+](=O)[O-])NC(=O)C(Cc1cccc2ccccc12)Cc1cccc2ccccc12 (stereo partly drawn) yielded a pIC50 [4] of 5.83, a pIC50 [1] of 7.70 and a pIC50 [2] of 7.59. For the same compound, the logD ([3]; pH 7.4) was 5.1.
CCC(C)CNC(=O)C[C@H](O)C(CC(C)C)NC(=O)C(C/C=C/C/N=C(/S)NC)NC(=O)C(Cc1cccc2ccccc12)Cc1cccc2ccccc12 (stereo partly drawn) showed a pIC50 [1] of 7.59, a pIC50 [2] of 7.39 and a logD ([3]; pH 7.4, logD) of 5.23.
For CC(C)CC(NC(=O)C(CCCC/N=C(/N)N[N+](=O)[O-])NC(=O)C(Cc1cccc2ccccc12)Cc1cccc2ccccc12)[C@@H](O)CC(=O)N1CCOC(CCN)C1 (stereo partly drawn), the pIC50 [1] was 7.40, the pIC50 [2] was 7.35 and the logD ([3]; pH 7.4) was 4.09.
With CCC(C)CNC(=O)C[C@H](O)C(CC(C)C)NC(=O)C(CCNC(C)=O)NC(=O)C(Cc1cccc2ccccc12)Cc1cccc2ccccc12 (stereo partly drawn) the pIC50 [1] was 5.38, the pIC50 [2] was under 5.00 and the logD ([3]; pH 7.4, logD) was 4.4.
